Tested on: Fibroblast
Assay: Multiplex assay against human fibroblast
Format: toxicity, cell-based
In short: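 Live cells were stained at seeding with Hoechst33342, BioTracker Green Microtubule Cytoskeleton Dye, MitoTracker Red and Annexin V Alexa Fluor 680. Following compound addition, they were imaged on a CQ1 microscope at 37°C and 5% CO2 and gated by CellPathfinder machine learning into Hoechst high-intensity objects or normal cells, with normal cells split into healthy, pyknosed or fragmented nuclei and pyknosed cells into mitotic or apoptotic. Tubulin, mitochondrial-mass and membrane-permeability phenotypes are per cents of healthy-nucleus cells.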

[1] = 12 h, 1 µM, compound concentration 1 uM, replicate 1
[2] = 12 h, 1 µM, compound concentration 1 uM, replicate 2
[3] = 12 h, 10 µM, compound concentration 10 uM, replicate 1
[4] = 12 h, 10 µM, compound concentration 10 uM, replicate 2
[5] = 24 h, 1 µM, compound concentration 1 uM, replicate 1
[6] = 24 h, 1 µM, compound concentration 1 uM, replicate 2
[7] = 24 h, 10 µM, compound concentration 10 uM, replicate 1
[8] = 24 h, 10 µM, compound concentration 10 uM, replicate 2
[9] = 48 h, 1 µM, compound concentration 1 uM, replicate 1
[10] = 48 h, 1 µM, compound concentration 1 uM, replicate 2
[11] = 48 h, 10 µM, compound concentration 10 uM, replicate 1
[12] = 48 h, 10 µM, compound concentration 10 uM, replicate 2

Cl.NC[C@@H]1O[C@H](C23CC4CC(CC(C4)C2)C3)Cc2c1ccc(O)c2O
Population Apoptotic (%) [1]: 60%
Population Fragmented Nuclei (%) [1]: 28%
Population Healthy Nuclei (%) [1]: 51%
Population Hoechst High Intensity Objects (%) [1]: 12%
Population Membrane Permeable-Phenotype (%) [1]: 16%
Population Mitochondria Different-Phenotype (%) [1]: 1%
Population Mitotic Cells (%) [1]: 40%
Population Normal (%) [1]: 87%
Population Pyknosed Nuclei (%) [1]: 20%
Population Tubulin-Different-Phenotype (%) [1]: 24%
Total Cell Count [1]: 171
Population Apoptotic (%) [2]: 0%
Population Fragmented Nuclei (%) [2]: 6%
Population Healthy Nuclei (%) [2]: 91%
Population Hoechst High Intensity Objects (%) [2]: 3%
Population Membrane Permeable-Phenotype (%) [2]: 2%
Population Mitochondria Different-Phenotype (%) [2]: 9%
Population Mitotic Cells (%) [2]: 100%
Population Normal (%) [2]: 96%
Population Pyknosed Nuclei (%) [2]: 2%
Population Tubulin-Different-Phenotype (%) [2]: 10%
Total Cell Count [2]: 95
Population Apoptotic (%) [3]: 44%
Population Fragmented Nuclei (%) [3]: 29%
Population Healthy Nuclei (%) [3]: 42%
Population Hoechst High Intensity Objects (%) [3]: 15%
Population Membrane Permeable-Phenotype (%) [3]: 8%
Population Mitochondria Different-Phenotype (%) [3]: 9%
Population Mitotic Cells (%) [3]: 55%
Population Normal (%) [3]: 84%
Population Pyknosed Nuclei (%) [3]: 28%
Population Tubulin-Different-Phenotype (%) [3]: 46%
Total Cell Count [3]: 205
Population Apoptotic (%) [4]: 52%
Population Fragmented Nuclei (%) [4]: 39%
Population Healthy Nuclei (%) [4]: 32%
Population Hoechst High Intensity Objects (%) [4]: 10%
Population Membrane Permeable-Phenotype (%) [4]: 9%
Population Mitochondria Different-Phenotype (%) [4]: 22%
Population Mitotic Cells (%) [4]: 47%
Population Normal (%) [4]: 89%
Population Pyknosed Nuclei (%) [4]: 27%
Population Tubulin-Different-Phenotype (%) [4]: 27%
Total Cell Count [4]: 76
Population Apoptotic (%) [5]: 50%
Population Fragmented Nuclei (%) [5]: 32%
Population Healthy Nuclei (%) [5]: 55%
Population Hoechst High Intensity Objects (%) [5]: 14%
Population Membrane Permeable-Phenotype (%) [5]: 14%
Population Mitochondria Different-Phenotype (%) [5]: 0%
Population Mitotic Cells (%) [5]: 50%
Population Normal (%) [5]: 85%
Population Pyknosed Nuclei (%) [5]: 12%
Population Tubulin-Different-Phenotype (%) [5]: 26%
Total Cell Count [5]: 213
Population Apoptotic (%) [6]: 42%
Population Fragmented Nuclei (%) [6]: 8%
Population Healthy Nuclei (%) [6]: 85%
Population Hoechst High Intensity Objects (%) [6]: 2%
Population Membrane Permeable-Phenotype (%) [6]: 5%
Population Mitochondria Different-Phenotype (%) [6]: 10%
Population Mitotic Cells (%) [6]: 57%
Population Normal (%) [6]: 97%
Population Pyknosed Nuclei (%) [6]: 6%
Population Tubulin-Different-Phenotype (%) [6]: 12%
Total Cell Count [6]: 114
Population Apoptotic (%) [7]: 58%
Population Fragmented Nuclei (%) [7]: 17%
Population Healthy Nuclei (%) [7]: 52%
Population Hoechst High Intensity Objects (%) [7]: 29%
Population Membrane Permeable-Phenotype (%) [7]: 5%
Population Mitochondria Different-Phenotype (%) [7]: 16%
Population Mitotic Cells (%) [7]: 41%
Population Normal (%) [7]: 70%
Population Pyknosed Nuclei (%) [7]: 30%
Population Tubulin-Different-Phenotype (%) [7]: 50%
Total Cell Count [7]: 181
Population Apoptotic (%) [8]: 92%
Population Fragmented Nuclei (%) [8]: 50%
Population Healthy Nuclei (%) [8]: 29%
Population Hoechst High Intensity Objects (%) [8]: 18%
Population Membrane Permeable-Phenotype (%) [8]: 26%
Population Mitochondria Different-Phenotype (%) [8]: 26%
Population Mitotic Cells (%) [8]: 7%
Population Normal (%) [8]: 81%
Population Pyknosed Nuclei (%) [8]: 20%
Population Tubulin-Different-Phenotype (%) [8]: 26%
Total Cell Count [8]: 80
Population Apoptotic (%) [9]: 87%
Population Fragmented Nuclei (%) [9]: 36%
Population Healthy Nuclei (%) [9]: 59%
Population Hoechst High Intensity Objects (%) [9]: 11%
Population Membrane Permeable-Phenotype (%) [9]: 10%
Population Mitotic Cells (%) [9]: 12%
Population Normal (%) [9]: 88%
Population Pyknosed Nuclei (%) [9]: 4%
Population Tubulin-Different-Phenotype (%) [9]: 13%
Total Cell Count [9]: 212
Population Apoptotic (%) [10]: 100%
Population Fragmented Nuclei (%) [10]: 21%
Population Healthy Nuclei (%) [10]: 77%
Population Hoechst High Intensity Objects (%) [10]: 10%
Population Membrane Permeable-Phenotype (%) [10]: 16%
Population Mitochondria Different-Phenotype (%) [10]: 0%
Population Mitotic Cells (%) [10]: 0%
Population Normal (%) [10]: 89%
Population Pyknosed Nuclei (%) [10]: 0%
Population Tubulin-Different-Phenotype (%) [10]: 21%
Total Cell Count [10]: 114
Population Apoptotic (%) [11]: 66%
Population Fragmented Nuclei (%) [11]: 32%
Population Healthy Nuclei (%) [11]: 43%
Population Hoechst High Intensity Objects (%) [11]: 24%
Population Membrane Permeable-Phenotype (%) [11]: 50%
Population Mitochondria Different-Phenotype (%) [11]: 5%
Population Mitotic Cells (%) [11]: 33%
Population Normal (%) [11]: 75%
Population Pyknosed Nuclei (%) [11]: 23%
Population Tubulin-Different-Phenotype (%) [11]: 46%
Total Cell Count [11]: 169
Population Apoptotic (%) [12]: 100%
Population Fragmented Nuclei (%) [12]: 50%
Population Healthy Nuclei (%) [12]: 48%
Population Hoechst High Intensity Objects (%) [12]: 17%
Population Membrane Permeable-Phenotype (%) [12]: 14%
Population Mitochondria Different-Phenotype (%) [12]: 1%
Population Mitotic Cells (%) [12]: 0%
Population Normal (%) [12]: 82%
Population Pyknosed Nuclei (%) [12]: 1%
Population Tubulin-Different-Phenotype (%) [12]: 43%
Total Cell Count [12]: 236

Reference: ChEMBL document CHEMBL4689842, “EUbOPEN Chemogenomics Library wave 1” (2021)
